Activity calls are given as the source filed them. The calls are words filed in the database; no cut-off is given here.
Key:
MOLT-4 [1] = assay: Ratio of melphalan IC50 to compound IC50 for human Molt4/C8 cells; format: functional; conditions: pooled result: one value given for 4 cell lines, strains, targets or settings
[2] = Antileukemic activity against human RPMI8226 cells assessed as inhibition of tumor growth after 24 hrs; format: functional, cell-based; conditions: rpmi-8226
RPMI-8226 = assay: Ratio of melphalan IC50 to compound IC50 for human RPMI8226 cells; format: functional; conditions: pooled result: one value given for 3 cell lines, strains, targets or settings
[3] = Cytotoxicity against human NCI60 cells assessed as inhibition of tumor growth after 24 hrs; format: functional, cell-based; conditions: NCI60, 24 h
[4] = Cytotoxicity against human HCT15 cells assessed as inhibition of tumor growth after 24 hrs; format: functional, cell-based; conditions: HCT-15, 24 h
SR = assay: Antileukemic activity against human SR cells assessed as inhibition of tumor growth after 24 hrs; format: functional, cell-based
MOLT-4 [5] = assay: Ratio of curcumin IC50 to compound IC50 for human Molt4/C8 cells; format: functional; conditions: pooled result: one value given for 4 cell lines, strains, targets or settings
CCRF-CEM [6] = assay: Antiproliferative activity against human CEM cells after 72 hrs by coulter counting analysis; format: functional, cell-based
Summary of the method: (§1)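 Cells exposed to a range of concentrations in RPMI 1640 at 37°C for 72 h. Surviving cells counted by Coulter counter. IC50 taken from concentration-response curves, mean ± SD of at least three independent experiments.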

HCC 2998 = assay: Cytotoxicity against human HCC2998 cells assessed as inhibition of tumor growth after 24 hrs; format: functional, cell-based; conditions: HCC 2998, 24 h
HeLa = assay: Antiproliferative activity against human HeLa cells after 72 hrs by coulter counting analysis; format: functional, cell-based; summary of the method: as §1
SW-620 = assay: Cytotoxicity against human SW620 cells assessed as inhibition of tumor growth after 24 hrs; format: functional, cell-based; conditions: SW-620, 24 h
L1210 = assay: Antiproliferative activity against mouse L1210 cells after 72 hrs by coulter counting analysis; format: functional, cell-based; conditions: L1210, 72 h
COLO 205 [7] = assay: Cytotoxicity against human COLO205 cells assessed as inhibition of tumor growth after 24 hrs; format: functional, cell-based; conditions: COLO 205, 24 h
COLO 205 [8] = assay: Ratio of 5-fluorouracil IC50 to compound IC50 for human COLO205 cells; format: functional; conditions: pooled result: one value given for 5 cell lines, strains, targets or settings
[9] = Antiproliferative activity against human Molt4/C8 cells after 72 hrs by coulter counting analysis; format: functional, cell-based; conditions: MOLT-4, 72 h; summary of the method: as §1
K562 = assay: Antileukemic activity against human K562 cells assessed as inhibition of tumor growth after 24 hrs; format: functional, cell-based; conditions: K562, 24 h
KM12 = assay: Cytotoxicity against human KM12 cells assessed as inhibition of tumor growth after 24 hrs; format: functional, cell-based; conditions: KM12, 24 h
HL-60(TB) = assay: Antileukemic activity against human HL-60(TB) cells assessed as inhibition of tumor growth after 24 hrs; format: functional, cell-based; conditions: HL-60, 24 h
[10] = Cytotoxicity against human SupT1 cells assessed as dead cells at 1 uM after 24 hrs; format: functional, SUP-T1
Summary of the method: (§2)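 Dienones added as DMSO solutions to cells in RPMI medium and incubated 24 h at 37°C. Cytotoxicity was scored as cell-membrane disruption by propidium iodide staining and expressed as percentage of dead cells, averaged over three independent experiments.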

HCC70 = assay: Cytotoxicity against human HCC70 cells assessed as dead cells at 1 uM after 24 hrs; format: functional; summary of the method: as §2
CCRF-CEM [11] = assay: Induction of apoptosis in human CEM T-lymphocytes assessed as early apoptotic cells at 1 uM after 24 hrs by Annexin V/propidium iodide staining-based FITC analysis (reference value: 5.6%); format: functional
[12] = Cytotoxicity against human MOLT3 cells assessed as dead cells at 1 uM after 24 hrs; format: functional, MOLT-3; summary of the method: as §2
YT = assay: Cytotoxicity against human YT cells assessed as dead cells at 1 uM after 24 hrs; format: functional; summary of the method: as §2
LAPC4 = assay: Cytotoxicity against human LAPC4 cells assessed as dead cells at 1 uM after 24 hrs; format: functional; summary of the method: as §2
[13] = Cytotoxicity against human MDA231 cells assessed as dead cells at 1 uM after 24 hrs; format: functional, MDA-MB-231; summary of the method: as §2
CCRF-CEM [14] = assay: Induction of apoptosis in human CEM T-lymphocytes assessed as late apoptotic at necrotic cell stage at 1 uM after 8 hrs by flow cytometric analysis (reference value: 0%); format: functional
[15] = Cytotoxicity against human MCF10A cells assessed as dead cells at 1 uM after 24 hrs; format: cell-based; conditions: mcf-10a
Summary of the method: (§3)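 Compounds added from DMSO solutions to cells in medium (RPMI; DMEM for Hs-27 fibroblasts) and incubated 24 h at 37°C. Membrane disruption scored by propidium iodide uptake. Result is percentage of dead cells, average of three independent experiments.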

EL4 = assay: Cytotoxicity against mouse EL4 cells assessed as dead cells at 1 uM after 24 hrs; format: functional; summary of the method: as §2
MCF7 = assay: Cytotoxicity against human MCF7 cells assessed as dead cells at 1 uM after 24 hrs; format: functional; summary of the method: as §2
DU-145 = assay: Cytotoxicity against human DU145 cells assessed as dead cells at 1 uM after 24 hrs; format: functional; summary of the method: as §2
[16] = Cytotoxicity against human HuT-102 cells assessed as dead cells at 1 uM after 24 hrs; format: functional; summary of the method: as §2
HS27 = assay: Cytotoxicity against human HS27 cells assessed as dead cells at 1 uM after 24 hrs; format: cell-based; conditions: hs27, 24 h; summary of the method: as §3
CCRF-CEM [17] = assay: Induction of apoptosis in human CEM T-lymphocytes assessed as viable cells at 1 uM after 24 hrs by Annexin V/propidium iodide staining-based FITC analysis (reference value: 93.4%); format: functional; conditions: read-out: Activity
Ramos = assay: Cytotoxicity against human Ramos cells assessed as dead cells at 1 uM after 24 hrs; format: functional; summary of the method: as §2
CCRF-CEM [18] = assay: Induction of apoptosis in human CEM T-lymphocytes assessed as caspase3 activation at necrotic cell stage at 1 uM after 8 hrs by flow cytometric analysis (reference value: 0%); format: functional
CCRF-CEM [19] = assay: Induction of apoptosis in human CEM T-lymphocytes assessed as necrotic cells at 1 uM after 24 hrs by Annexin V/propidium iodide staining-based FITC analysis (reference value: 0.2%); format: functional
[20] = Cytotoxicity against human 22Rvl cells assessed as dead cells at 1 uM after 24 hrs; format: functional; summary of the method: as §2
CCRF-CEM [21] = assay: Cytotoxicity against human CEM T-lymphocytes assessed as mitochondrial membrane depolarization at 1 uM after 8 hrs by JC-1 red/green staining analysis; format: functional, cell-based
Summary of the method: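 CEM cells (RPMI-1640, 10% FBS, 50,000 per well) were exposed to 1 μM compound for 8 h at 37°C, 5% CO2, in triplicate. They were then stained with 2 μM JC-1; the red signal marks polarized mitochondria and the green signal marks depolarized ones. Green-emitting cells were counted by flow cytometry, about 10,000 events. Controls: untreated, DMSO and CCCP 50 μM.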

CCRF-CEM [22] = assay: Cytotoxicity against human CEM cells assessed as dead cells at 1 uM after 24 hrs; format: functional; summary of the method: as §2
CCRF-CEM [23] = assay: Induction of apoptosis in human CEM T-lymphocytes assessed as viable at necrotic cell stage at 1 uM after 8 hrs by flow cytometric analysis (reference value: 95.7%); format: functional
BJAB = assay: Cytotoxicity against human BJAB cells assessed as dead cells at 1 uM after 24 hrs; format: functional; summary of the method: as §2
Raji = assay: Cytotoxicity against human Raji cells assessed as dead cells at 1 uM after 24 hrs; format: functional; summary of the method: as §2
CCRF-CEM [24] = assay: Induction of apoptosis in human CEM T-lymphocytes assessed as early apoptotic at necrotic cell stage at 1 uM after 8 hrs by flow cytometric analysis (reference value: 4.3%); format: functional
[25] = Cytotoxicity against human NALM6 cells assessed as dead cells at 1 uM after 24 hrs; format: functional, NALM-6; summary of the method: as §2
Jurkat = assay: Cytotoxicity against human Jurkat cells assessed as dead cells at 1 uM after 24 hrs; format: functional; summary of the method: as §2
CCRF-CEM [26] = assay: Induction of apoptosis in human CEM T-lymphocytes assessed as late apoptotic cells at 1 uM after 24 hrs by Annexin V/propidium iodide staining-based FITC analysis (reference value: 0.8%); format: functional

SMILES | IC50 (CCRF-CEM [6]) | IC50 (HeLa) | IC50 (L1210) | IC50 [9] | Activity [10] | Activity (HCC70) | Activity [12] | Activity (YT) | Activity (LAPC4) | Activity [13] | Activity [15] | Activity (EL4) | Activity (MCF7) | Activity (DU-145) | Activity [16] | Activity (HS27) | Activity (Ramos) | Activity [20] | Activity (CCRF-CEM [22]) | Activity (BJAB) | other results
COc1cc(/C=C2/CN(C(=O)CC(=O)N3C/C(=C\c4cc(OC)c(OC)c(OC)c4)C(=O)/C(=C/c4cc(OC)c(OC)c(OC)c4)C3)C/C(=C\c3cc(OC)c(OC)c(OC)c3)C2=O)cc(OC)c1OC | 284 nM | 216 nM | 214 nM | 60 nM |  |  |  |  |  |  |  |  |  |  |  |  |  |  |  |  | Ratio IC50 (MOLT-4 [1]): 14.2; IC50 [2]: 50 nM; Ratio IC50 (RPMI-8226): 1890; IC50 [3]: 50 nM; IC50 [4]: 30 nM; IC50 (SR): 10 nM; Ratio IC50 (MOLT-4 [5]): 66.8; IC50 (HCC 2998): 100 nM; IC50 (SW-620): 50 nM; IC50 (COLO 205 [7]): 60 nM; Ratio IC50 (COLO 205 [8]): 141; IC50 (K562): 30 nM; IC50 (KM12): 40 nM; IC50 (HL-60(TB)): 40 nM
COc1ccc(/C=C2/CN(C(=O)CC(=O)N3C/C(=C\c4ccc(OC)c(OC)c4)C(=O)/C(=C/c4ccc(OC)c(OC)c4)C3)C/C(=C\c3ccc(OC)c(OC)c3)C2=O)cc1OC | 348 nM | 370 nM | 378 nM | 388 nM | 31% | 2.1% | 2.6% | 32.3% | 20.6% | 1.8% | 6.1% | 43.7% | 23% | 67.4% | 51.6% | 6.4% | 88.6% | 2% | 77.6% | 61% | Activity (CCRF-CEM [11]): 70.2%; Activity (CCRF-CEM [14]): 0%; viability at 1 µM (CCRF-CEM [17]): 2.5%; Activity (CCRF-CEM [18]): 0%; Activity (CCRF-CEM [19]): 3.9%; Activity (CCRF-CEM [21]): Active; Activity (CCRF-CEM [23]): 87.7%; Activity (Raji): 50.8%; Activity (CCRF-CEM [24]): 12.3%; Activity [25]: 63.9%; Activity (Jurkat): 83.9%; Activity (CCRF-CEM [26]): 23.3%
COc1ccc(/C=C2\CN(C(=O)C(=O)N3C/C(=C\c4ccc(OC)c(OC)c4)C(=O)/C(=C/c4ccc(OC)c(OC)c4)C3)C/C(=C\c3ccc(OC)c(OC)c3)C2=O)cc1OC | 4360 nM | 4430 nM | 6310 nM | 779 nM | 33% | 3.9% | 31.8% | 39.2% | 35.4% | 4.6% | 5.8% | 46.5% | 17.7% | 45.7% | 50.9% | 10.2% | 87.4% | 38.2% | 88.1% | 62.8% | Activity (CCRF-CEM [11]): 12.8%; Activity (CCRF-CEM [14]): 0%; viability at 1 µM (CCRF-CEM [17]): 15.4%; Activity (CCRF-CEM [18]): 0%; Activity (CCRF-CEM [19]): 33.8%; Activity (CCRF-CEM [21]): Active; Activity (CCRF-CEM [23]): 91%; Activity (Raji): 56.3%; Activity (CCRF-CEM [24]): 9%; Activity [25]: 60.7%; Activity (Jurkat): 84.8%; Activity (CCRF-CEM [26]): 38%
COc1cc(/C=C2\CN(C(=O)C(=O)N3C/C(=C\c4cc(OC)c(OC)c(OC)c4)C(=O)/C(=C/c4cc(OC)c(OC)c(OC)c4)C3)C/C(=C\c3cc(OC)c(OC)c(OC)c3)C2=O)cc(OC)c1OC | 325 nM | 246 nM | 182 nM | 47 nM | 38.2% | 7.3% | 30.3% | 13% | 9.7% | 4.7% | 7.6% | 33.8% | 43.2% | 41.3% | 50.5% | 15.4% | 65.1% | 3.4% | 84.1% | 60.9% | Ratio IC50 (MOLT-4 [1]): 13.5; IC50 [2]: 20 nM; Ratio IC50 (RPMI-8226): 1418; IC50 [3]: 60 nM; IC50 [4]: 70 nM; IC50 (SR): 20 nM; Ratio IC50 (MOLT-4 [5]): 63.8; IC50 (HCC 2998): 100 nM; IC50 (SW-620): 30 nM; IC50 (COLO 205 [7]): 70 nM; Ratio IC50 (COLO 205 [8]): 121; Activity (Raji): 55.7%; Activity [25]: 67.6%; Activity (Jurkat): 78.7%; IC50 (K562): 30 nM; IC50 (KM12): 60 nM; IC50 (HL-60(TB)): 70 nM

From ChEMBL document CHEMBL3352437, “Novel 3,5-bis(arylidene)-4-oxo-1-piperidinyl dimers: structure-activity relationships and potent antileukemic and antilymphoma cytotoxicity” (Eur J Med Chem, 2014)
